PubChem BioAssay AID651999 (Sanford-Burnham Center for Chemical Genomics, 2013)
In all, about 360,000 compounds went through this assay and about 1,400 (0.39%) were called active.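 How the source made its calls: active means pattern-corrected inhibition above about 35%, with an unprinted fluorescence ratio check between 0.5 and 1.5 (limit read from the data, passing the limit was not always enough); inactive means the rest.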 The entries come from a sample that favours actives as a whole.

Molecular target: COP9 signalosome complex subunit 5 (Homo sapiens) (UniProt Q92905)
Sequence (Q92905 whole entry, looked up, one chain of several): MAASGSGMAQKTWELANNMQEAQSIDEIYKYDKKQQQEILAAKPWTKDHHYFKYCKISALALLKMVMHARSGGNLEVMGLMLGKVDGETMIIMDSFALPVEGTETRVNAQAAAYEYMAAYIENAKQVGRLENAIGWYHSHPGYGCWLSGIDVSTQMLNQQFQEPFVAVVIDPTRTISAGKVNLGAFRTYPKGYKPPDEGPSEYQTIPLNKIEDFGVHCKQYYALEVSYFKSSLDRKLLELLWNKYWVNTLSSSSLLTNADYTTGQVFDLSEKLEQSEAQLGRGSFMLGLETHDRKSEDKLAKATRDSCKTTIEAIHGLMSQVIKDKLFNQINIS
Assay: inhibitors of CSN-mediated cullin deneddylation, primary screen, biochemical, fluorescence polarization, uHTS (AID 651999);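 further: 0% = enzyme with substrate and 100% = substrate without enzyme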
Conditions: Purified CSN, SCF-Nedd8-OG deneddylation, at 12.5 µM, hits give high values
Summary of the method: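 test system = HEK293T-derived human Csn5 enzyme | amount = 0.24 nM Csn5 enzyme, final concentration | medium = Tris/NaCl/DTT buffer, pH 7.5 | schedule = 90 min reaction at room temperature | signal = FP | evaluation = inhibition of Csn5 cleavage, % | compound dosing = single dose of 12.5 µM compound with 0.25% DMSO | probe or stimulus = 10 nM SCFSkp2-Nedd8OG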

| SMILES | inhibition |
| --- | --- |
| COc1ccc(NC(=O)N2Cc3ccccc3-n3nncc3C2)cc1 | 1.89% (inactive) |
| C=CC12CN(C)[C@@H]3C4CO[C@H](C[C@H]41)[C@]1(C(=O)Nc4ccccc41)[C@@H]32 (stereo not given in full) | 6.32% (inactive) |
| O=C1N=c2ccccc2=C/C1=C\c1c(O)[nH]c(=S)[nH]c1=O | 3.94% (inactive) |
| CCNc1nc2[nH]c(=O)c3c(c2s1)OC(N)=C(C#N)C3c1cccs1 (stereo not given) | 7.11% (inactive) |
| CCN1CCN(c2nc3c(c(=O)[nH]2)CCC3)CC1 | 2.3% (inactive) |
| COC(=O)C1=C(c2cc3ccccc3s2)C[C@@H]2CC[C@H]1N2C(=O)NC(C)C | 4.07% (inactive) |
| O=C(CN1CCCC1=O)NCCc1ccccc1 | -4.34% (inactive) |
| O=C1CC(=O)N(Cc2ccccc2)C(=O)N1CCCCCCN1C(=O)CC(=O)N(Cc2ccccc2)C1=O | 81.1% (active) |
| Cc1cccc(-n2c(O)c(/C=N/N3CCOCC3)c(=O)[nH]c2=S)c1 | -0.17% (inactive) |
| Cn1c(O)c(C=NCCN2CCNCC2)c(=O)n(C)c1=O | 2.48% (inactive) |
| CC(C)(C)c1ccc(CN2C(=O)CN=C(c3ccccc3)c3ccccc32)cc1 | -0.66% (inactive) |
| COc1ccccc1N=Nc1c(O)[nH]c(=S)[nH]c1=O | 64.6% (active) |
| CC(=O)Nc1ccccc1C(=O)OCC(=O)c1cccc2ccccc12 | -2.94% (inactive) |
| CCOCCc1c(O)[nH]c(=S)[nH]c1=O | -1.36% (inactive) |
| COc1ccc(N2C(=O)/C(=C/c3ccco3)C(=O)NC2=S)cc1 | 39.6% (active) |
